For 24 compounds, MIC, IC50 and MHC results are on record in ChEMBL document CHEMBL1821587, “Synthesis, antibacterial activities and molecular docking studies of Schiff bases derived from N-(2/4-benzaldehyde-amino) phenyl-N'-phenyl-thiourea” (Bioorg Med Chem, 2011).

≈ marks a conversion by molar mass, not a printed value.

One data set relates to Escherichia coli. Put plainly: Antibacterial activity against Escherichia coli ATCC 35218 after 24 hrs by MTT assay. Conditions: ATCC 35218, 24 h. The class given is functional. The essentials:
(§1)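 MICs by broth microdilution in Mueller-Hinton medium. Compounds were taken from a 100 μg/mL DMSO stock into sterile medium and serially diluted. Inoculum about 10⁵ cfu/mL, incubated 37 °C for 24 h, and MIC read visually. MTT (2 mg/mL in PBS pH 7.4) was then added for 4–5 h at room temperature, dye extracted with acidified isopropanol for 12 h, OD read at 550 nm.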

The next data set deals with Pseudomonas aeruginosa. Put plainly: Antibacterial activity against Pseudomonas aeruginosa ATCC 13525 after 24 hrs by MTT assay. The settings on record: ATCC 13525, 24 h. The class given is functional. An outline of the steps:
as §1

The next data set has as its system Bacillus subtilis. Put plainly: Antibacterial activity against Bacillus subtilis ATCC 6633 after 24 hrs by MTT assay. It is filed as functional. Conditions: ATCC 6633, 24 h. An outline of the steps: as §1
For a further data set, the system named is Staphylococcus aureus. Put plainly: Antibacterial activity against Staphylococcus aureus ATCC 6538 after 24 hrs by MTT assay. The class given is functional. The settings on record: ATCC 6538, 24 h. The essentials:
as §1

The nature of data set [1]: Inhibition of Escherichia coli N-terminal His-tagged FabH expressed in Escherichia coli BL21(DE3) using [3H]-acetyl-CoA after 25 mins by liquid scintillation counting. The essentials: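 His-tagged E. coli FabH was expressed with IPTG induction, purified on Ni-NTA and stored in Tris pH 7.6 with DTT and glycerol. Assay in 20 mM sodium phosphate pH 7.0 with 0.5 mM DTT, 0.25 mM MgCl₂, […] ACPS-converted holo-ACP and 1 nM FabH. Started with 25 μM acetyl-CoA plus [³H]acetyl-CoA, run 25 min, stopped with TCA; pellet counted by scintillation. Inhibitors added in DMSO (final ≤2%) for IC50.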

Data set [2] is described as follows: Toxicity in RBC assessed as hemolysis. The class given is cell-based. The settings on record: erythrocyte.

For `S=C(Nc1ccccc1)Nc1ccc(/N=C/c2ccc(Br)cc2)cc1`, the MIC turned out to be 25 µg/mL (≈ 60.9 µM) against Escherichia coli, 25 µg/mL (≈ 60.9 µM) with Pseudomonas aeruginosa, 50 µg/mL (≈ 122 µM) against Bacillus subtilis and 50 µg/mL (≈ 122 µM) against Staphylococcus aureus. The half-inhibitory concentration (IC50) in data set [1] came to 40.8 µM. Moreover, the MHC in data set [2] is > 10000 µg/mL.

Take `Oc1ccc(Br)cc1/C=N/c1ccc(NC(=S)Nc2ccccc2)cc1`: the MIC against Escherichia coli came to 25 µg/mL (≈ 58.6 µM); in the data set on Pseudomonas aeruginosa, 25 µg/mL (≈ 58.6 µM); in the data set with Bacillus subtilis, 50 µg/mL (≈ 117 µM); in the data set with Staphylococcus aureus it was 50 µg/mL (≈ 117 µM). The IC50 in data set [1] came to 39 µM. Also, in data set [2], the MHC was > 10000 µg/mL.

On to `Oc1c(Br)cc(Br)cc1/C=N/c1ccccc1NC(=S)Nc1ccccc1`, for which the minimum inhibitory concentration (MIC) with Escherichia coli, against Pseudomonas aeruginosa, against Bacillus subtilis and in the data set on Staphylococcus aureus was > 100 µg/mL each time.

`COc1ccc(/C=N/c2ccccc2NC(=S)Nc2ccccc2)cc1`: the minimum inhibitory concentration (MIC) against Escherichia coli, in the data set on Pseudomonas aeruginosa, against Bacillus subtilis and against Staphylococcus aureus was > 100 µg/mL in each case.

Regarding `S=C(Nc1ccccc1)Nc1ccc(/N=C/c2cccc(Br)c2)cc1`, the MIC against Escherichia coli, with Pseudomonas aeruginosa, in the data set on Bacillus subtilis and against Staphylococcus aureus was > 100 µg/mL throughout.

In the case of `Oc1ccc(Br)cc1/C=N/c1ccccc1NC(=S)Nc1ccccc1`, the MIC with Escherichia coli, in the data set with Pseudomonas aeruginosa, with Bacillus subtilis and in the data set with Staphylococcus aureus was > 100 µg/mL throughout.

Regarding `S=C(Nc1ccccc1)Nc1ccc(/N=C/c2ccc(Cl)cc2Cl)cc1`, the MIC was determined as 12.5 µg/mL (≈ 31.2 µM) in the data set with Escherichia coli, 25 µg/mL (≈ 62.4 µM) against Pseudomonas aeruginosa, 12.5 µg/mL (≈ 31.2 µM) with Bacillus subtilis and 12.5 µg/mL (≈ 31.2 µM) against Staphylococcus aureus. The compound further came in with an IC50 in data set [1] of 30.4 µM. The MHC in data set [2] is > 10000 µg/mL.

Consider `Cc1ccc(/C=N/c2ccc(NC(=S)Nc3ccccc3)cc2)cc1`, for which the MIC with Escherichia coli is 12.5 µg/mL (≈ 36.2 µM); against Pseudomonas aeruginosa it was 25 µg/mL (≈ 72.4 µM); in the data set with Bacillus subtilis it was 25 µg/mL (≈ 72.4 µM); against Staphylococcus aureus, 25 µg/mL (≈ 72.4 µM). Moreover, inhibition in data set [1] was half-maximal at 25.9 µM (IC50). Further, the MHC in data set [2] is > 10000 µg/mL.

`S=C(Nc1ccccc1)Nc1ccc(/N=C/c2ccc(OCc3ccccc3)cc2)cc1`: the minimum inhibitory concentration (MIC) against Escherichia coli stood at 1.56 µg/mL (≈ 3.57 µM); in the data set on Pseudomonas aeruginosa, 3.13 µg/mL (≈ 7.15 µM); in the data set with Bacillus subtilis, 6.25 µg/mL (≈ 14.3 µM); against Staphylococcus aureus, 3.13 µg/mL (≈ 7.15 µM). In addition, the half-maximal inhibitory concentration (IC50) in data set [1] amounted to 4.3 µM. Further, in data set [2], the MHC was > 10000 µg/mL.

Take `Oc1c(Br)cc(Br)cc1/C=N/c1ccc(NC(=S)Nc2ccccc2)cc1`: the MIC with Escherichia coli, with Pseudomonas aeruginosa, in the data set with Bacillus subtilis and against Staphylococcus aureus was > 100 µg/mL each time.

`CC1(C)S[C@@H]2[C@H](NC(=O)Cc3ccccc3)C(=O)N2[C@H]1C(=O)O` [PENICILLIN G]: the minimum inhibitory concentration (MIC) with Escherichia coli was 3.13 µg/mL (≈ 9.36 µM); in the data set with Pseudomonas aeruginosa, 6.25 µg/mL (≈ 18.7 µM); with Bacillus subtilis, 1.56 µg/mL (≈ 4.67 µM); with Staphylococcus aureus, 6.25 µg/mL (≈ 18.7 µM).

Turning to `Fc1ccccc1/C=N/c1ccc(NC(=S)Nc2ccccc2)cc1`, the MIC against Escherichia coli, against Pseudomonas aeruginosa, with Bacillus subtilis and against Staphylococcus aureus was > 100 µg/mL each time.

Regarding `Oc1ccccc1/C=N/c1ccccc1NC(=S)Nc1ccccc1`, the minimal inhibitory concentration (MIC) with Escherichia coli, against Pseudomonas aeruginosa, against Bacillus subtilis and against Staphylococcus aureus was > 100 µg/mL throughout.

`S=C(Nc1ccccc1)Nc1ccccc1/N=C/c1ccc(Br)cc1`: the MIC with Escherichia coli is > 100 µg/mL; with Pseudomonas aeruginosa it was > 100 µg/mL; in the data set on Bacillus subtilis it was 50 µg/mL (≈ 122 µM); with Staphylococcus aureus, > 100 µg/mL.

In the case of `Oc1ccc(Cl)cc1/C=N/c1ccc(NC(=S)Nc2ccccc2)cc1`, the MIC with Escherichia coli stood at 6.25 µg/mL (≈ 16.4 µM); with Pseudomonas aeruginosa, 6.25 µg/mL (≈ 16.4 µM); against Bacillus subtilis it was 12.5 µg/mL (≈ 32.7 µM); with Staphylococcus aureus, 12.5 µg/mL (≈ 32.7 µM). In data set [1], the half-inhibitory concentration (IC50) amounted to 12.8 µM. In data set [2], the MHC was > 10000 µg/mL.

As to `Fc1ccc(/C=N/c2ccc(NC(=S)Nc3ccccc3)cc2)cc1`, the minimal inhibitory concentration (MIC) was 50 µg/mL (≈ 143 µM) with Escherichia coli, 50 µg/mL (≈ 143 µM) with Pseudomonas aeruginosa, 50 µg/mL (≈ 143 µM) in the data set on Bacillus subtilis and 25 µg/mL (≈ 71.5 µM) in the data set with Staphylococcus aureus.

Take `O=[N+]([O-])c1ccc(/C=N/c2ccc(NC(=S)Nc3ccccc3)cc2)cc1`: the minimal inhibitory concentration (MIC) was 25 µg/mL (≈ 66.4 µM) in the data set on Escherichia coli, 50 µg/mL (≈ 133 µM) against Pseudomonas aeruginosa, 50 µg/mL (≈ 133 µM) in the data set on Bacillus subtilis and 50 µg/mL (≈ 133 µM) against Staphylococcus aureus.

Take `O=[N+]([O-])c1ccccc1/C=N/c1ccc(NC(=S)Nc2ccccc2)cc1`: the MIC against Escherichia coli was > 100 µg/mL; against Pseudomonas aeruginosa, > 100 µg/mL; in the data set on Bacillus subtilis it was 50 µg/mL (≈ 133 µM); against Staphylococcus aureus, 25 µg/mL (≈ 66.4 µM).

With `S=C(Nc1ccccc1)Nc1ccccc1/N=C/c1ccc(Cl)cc1`, the MIC in the data set with Escherichia coli, against Pseudomonas aeruginosa, with Bacillus subtilis and against Staphylococcus aureus was > 100 µg/mL throughout.

On to `S=C(Nc1ccccc1)Nc1ccc(/N=C/c2ccc(Cl)cc2)cc1`, for which the MIC in the data set with Escherichia coli was found to be 6.25 µg/mL (≈ 17.1 µM); against Pseudomonas aeruginosa, 3.13 µg/mL (≈ 8.55 µM); against Bacillus subtilis it was 12.5 µg/mL (≈ 34.2 µM); against Staphylococcus aureus it was 6.25 µg/mL (≈ 17.1 µM). This compound returned a half-inhibitory concentration (IC50) in data set [1] of 15.6 µM. For the same compound, the MHC in data set [2] was > 10000 µg/mL.

Regarding `Oc1ccc(Cl)cc1/C=N/c1ccccc1NC(=S)Nc1ccccc1`, the MIC against Escherichia coli was 3.13 µg/mL (≈ 8.2 µM); against Pseudomonas aeruginosa it was 3.13 µg/mL (≈ 8.2 µM); in the data set with Bacillus subtilis, 12.5 µg/mL (≈ 32.7 µM); in the data set with Staphylococcus aureus it was 6.25 µg/mL (≈ 16.4 µM). For the same compound, 9.5 µM corresponded to half-maximal inhibition in data set [1] (IC50). Besides, the MHC in data set [2] was > 10000 µg/mL.

In the case of `COc1cccc(/C=N/c2ccc(NC(=S)Nc3ccccc3)cc2)c1`, the minimal inhibitory concentration (MIC) against Escherichia coli stood at 50 µg/mL (≈ 138 µM); against Pseudomonas aeruginosa it was 25 µg/mL (≈ 69.2 µM); with Bacillus subtilis, 25 µg/mL (≈ 69.2 µM); in the data set on Staphylococcus aureus it was 50 µg/mL (≈ 138 µM). The IC50 in data set [1] was determined as 48.1 µM. Further, in data set [2], the MHC was > 10000 µg/mL.

Consider `NC[C@H]1O[C@H](O[C@H]2[C@H](O)[C@@H](O[C@H]3O[C@H](CO)[C@@H](O)[C@H](N)[C@H]3O)[C@H](N)C[C@@H]2N)[C@H](N)[C@@H](O)[C@@H]1O` [BEKANAMYCIN], for which the MIC in the data set with Escherichia coli was found to be 1.56 µg/mL (≈ 3.23 µM); in the data set with Pseudomonas aeruginosa it was 3.13 µg/mL (≈ 6.47 µM); with Bacillus subtilis, 0.39 µg/mL (≈ 0.807 µM); against Staphylococcus aureus, 3.13 µg/mL (≈ 6.47 µM).

`Oc1ccccc1/C=N/c1ccc(NC(=S)Nc2ccccc2)cc1`: the minimum inhibitory concentration (MIC) was determined as 12.5 µg/mL (≈ 36 µM) in the data set on Escherichia coli, 6.25 µg/mL (≈ 18 µM) against Pseudomonas aeruginosa, 25 µg/mL (≈ 72 µM) against Bacillus subtilis and 6.25 µg/mL (≈ 18 µM) with Staphylococcus aureus. The compound further came in with an IC50 in data set [1] of 28.7 µM. Moreover, the MHC in data set [2] was > 10000 µg/mL.
